In ChEMBL document CHEMBL1138238, “Synthesis and evaluation of 3-aryloxymethyl-1,2-dimethylindole-4,7-diones as mechanism-based inhibitors of NAD(P)H:quinone oxidoreductase 1 (NQO1) activity” (J Med Chem, 2007):

What was measured:
[1] = tested on: MIA PaCa-2; experiment: Cytotoxicity against human MIA PaCa2 cells after 4 hrs by MTT assay; type: functional, cell-based; details: MIA PaCa-2, 4 h
[2] = tested on: MIA PaCa-2; experiment: Cytotoxicity against human MIA PaCa2 cells after 72 hrs by MTT assay; type: functional, cell-based; details: MIA PaCa-2, 72 h
[3] = molecular target: NAD(P)H dehydrogenase [quinone] 1 (Homo sapiens) (UniProt P15559); experiment: Inhibition of human recombinant NQO1 expressed in MIA PaCa2 cells at 10 to 100 nM after 1 hrs; type: cell-based; details: MIA PaCa-2
How it was run: (§1)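 MIA PaCa-2 cells (1×10^6, plated the day before) exposed to indolequinone (1 nM–10 μM) in complete medium for 1 h. Cells then washed in PBS, scraped into 50 mM K phosphate pH 7.4 with 250 mM sucrose and 5 μM FAD, and sonicated on ice. NQO1 activity in sonicates measured as 0.2 mM NADH-dependent reduction of 40 μM DCPIP, read at 600 nm for 1 min at 32 °C.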

[4] = molecular target: NAD(P)H dehydrogenase [quinone] 1 (Homo sapiens) (UniProt P15559); experiment: Inhibition of human recombinant NQO1 expressed in MIA PaCa2 cells at 5000 to 10000 nM after 1 hrs; type: cell-based; details: MIA PaCa-2; how it was run: as §1
[5] = molecular target: NAD(P)H dehydrogenase [quinone] 1 (Homo sapiens) (UniProt P15559); experiment: Inhibition of human recombinant NQO1 expressed in MIA PaCa2 cells at <10 nM after 1 hrs; type: cell-based; details: MIA PaCa-2; how it was run: as §1

NAD(P)H dehydrogenase [quinone] 1 (Homo sapiens), sequence (P15559 whole entry): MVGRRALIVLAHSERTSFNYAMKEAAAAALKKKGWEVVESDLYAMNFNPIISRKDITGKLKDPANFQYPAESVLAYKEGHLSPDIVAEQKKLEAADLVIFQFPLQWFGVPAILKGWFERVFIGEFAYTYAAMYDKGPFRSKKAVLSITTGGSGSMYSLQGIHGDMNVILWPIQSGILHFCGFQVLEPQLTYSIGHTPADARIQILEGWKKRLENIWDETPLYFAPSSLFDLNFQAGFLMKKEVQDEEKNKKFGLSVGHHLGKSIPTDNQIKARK

inhibition [3] | inhibition [4] | inhibition [5] | Structure (SMILES) | IC50 [1] | IC50 [2]
– | – | – | Oc1cccnc1 | 56500 nM | 73100 nM
– | – | – | COC1=CC(=O)c2c(COc3ccccc3)c(C)n(C)c2C1=O | 4560 nM | 409 nM
> 90% | – | – | COC1=CC(=O)c2c(c(COc3cccnc3)c(C)n2C)C1=O | 904 nM | 562 nM
> 90% | – | – | COC1=CC(=O)c2c(COc3ccc(F)cc3F)c(C)n(C)c2C1=O | 255 nM | 75 nM
– | – | – | O=[N+]([O-])c1ccc(O)c(F)c1 | 14300 nM | 19200 nM
> 90% | – | – | COC1=CC(=O)c2c(COc3c(F)cc(F)cc3F)c(C)n(C)c2C1=O | 452 nM | 212 nM
– | – | – | Oc1c(F)cc(F)cc1F | 36400 nM | 38100 nM
– | > 90% | – | COC1=CC(=O)c2c(COc3ccc(C(F)(F)F)cc3)c(C)n(C)c2C1=O | 496 nM | 311 nM
– | – | – | Oc1ccncc1 | 43200 nM | 17800 nM
– | – | – | O=[N+]([O-])c1cccc(O)c1 [3-NITRO-PHENOL] | 7130 nM | 13900 nM
– | – | – | COC1=CC(=O)c2c(c(COc3c(F)cc(F)cc3F)c(C)n2C)C1=O | 427 nM | 86 nM
– | – | – | COC1=CC(=O)c2c(COc3ccc(N)cc3)c(C)n(C)c2C1=O | 504 nM | 160 nM
– | – | – | Nc1ccc(O)cc1 [4-AMINOPHENOL] | 42000 nM | 42200 nM
> 90% | – | – | COC1=CC(=O)c2c(COc3ccc([N+](=O)[O-])cc3F)c(C)n(C)c2C1=O | 529 nM | 417 nM
– | – | – | N#Cc1ccc(O)cc1 [4-CYANOPHENOL] | 56800 nM | 73300 nM
– | – | – | O=[N+]([O-])c1ccc(O)cc1 [P-NITROPHENOL] | 11000 nM | 13000 nM
– | – | > 90% | COC1=CC(=O)c2c(c(COc3ccccn3)c(C)n2C)C1=O | – | –
– | – | – | COC1=CC(=O)c2c(c(C(C)Oc3ccc([N+](=O)[O-])cc3)c(C)n2C)C1=O (stereo not given) | 1830 nM | 1700 nM
> 90% | – | – | COC1=CC(=O)c2c(COc3cccc([N+](=O)[O-])c3)c(C)n(C)c2C1=O | 351 nM | 257 nM
– | – | – | COC1=CC(=O)c2c(COc3ccc(C#N)cc3)c(C)n(C)c2C1=O | 463 nM | 192 nM

inhibition [3] | inhibition [4] | inhibition [5] | Structure (SMILES) | IC50 [1] | IC50 [2]
– | – | – | Oc1ccccc1 [PHENOL] | 16500 nM | 16000 nM
– | – | – | O=[N+]([O-])c1ccc(O)c([N+](=O)[O-])c1 [2,4-DINITROPHENOL] | 15900 nM | 22100 nM
– | – | – | COC1=CC(=O)c2c(c(COc3ccccc3)c(C)n2C)C1=O | 1380 nM | 962 nM
> 90% | – | – | COC1=CC(=O)c2c(COc3ccccc3[N+](=O)[O-])c(C)n(C)c2C1=O | 363 nM | 178 nM
– | – | – | O=[N+]([O-])c1ccccc1O [NITROPHENOLATE] | 6080 nM | 16400 nM
– | – | – | Oc1ccc(C(F)(F)F)cc1 | 13100 nM | 32900 nM
– | – | – | Oc1ccc(F)cc1F | 14800 nM | 20800 nM
– | – | – | Oc1ccc(F)cc1 | 12400 nM | 13200 nM
– | – | – | COC1=CC(=O)c2c(c(COc3ccccc3[N+](=O)[O-])c(C)n2C)C1=O | 345 nM | 104 nM
– | – | – | Oc1ccccn1 | 68100 nM | 68800 nM
> 90% | – | – | COC1=CC(=O)c2c(COc3ccncc3)c(C)n(C)c2C1=O | 2560 nM | 3270 nM
– | – | – | COC1=CC(=O)c2c(c(COc3ccncc3)c(C)n2C)C1=O | 2010 nM | 2170 nM
> 90% | – | – | COC1=CC(=O)c2c(COc3ccccn3)c(C)n(C)c2C1=O | 9580 nM | 2390 nM
> 90% | – | – | COC1=CC(=O)c2c(c(COc3ccc([N+](=O)[O-])cc3)c(C)n2C)C1=O | 629 nM | 508 nM
– | > 90% | – | COC1=CC(=O)c2c(COc3ccc(F)cc3)c(C)n(C)c2C1=O | 905 nM | 493 nM
– | – | – | COC1=CC(=O)c2c(c(COc3ccc([N+](=O)[O-])cc3F)c(C)n2C)C1=O | 4650 nM | 3560 nM
> 90% | – | – | COC1=CC(=O)c2c(COc3ccc([N+](=O)[O-])cc3)c(C)n(C)c2C1=O | 638 nM | 355 nM
> 90% | – | – | COC1=CC(=O)c2c(c(COc3cccc([N+](=O)[O-])c3)c(C)n2C)C1=O | 352 nM | 258 nM
– | – | – | COC1=CC(=O)c2c(COc3cccnc3)c(C)n(C)c2C1=O | 2480 nM | 1820 nM
